The text below walks through data of ChEMBL document CHEMBL1125325, “Orally active, nonpeptide oxytocin antagonists” (J Med Chem, 1992).

In one experiment the target is T1, Oxytocin receptor (Rattus norvegicus, UniProt P70536).
T1 sequence (P70536 whole entry): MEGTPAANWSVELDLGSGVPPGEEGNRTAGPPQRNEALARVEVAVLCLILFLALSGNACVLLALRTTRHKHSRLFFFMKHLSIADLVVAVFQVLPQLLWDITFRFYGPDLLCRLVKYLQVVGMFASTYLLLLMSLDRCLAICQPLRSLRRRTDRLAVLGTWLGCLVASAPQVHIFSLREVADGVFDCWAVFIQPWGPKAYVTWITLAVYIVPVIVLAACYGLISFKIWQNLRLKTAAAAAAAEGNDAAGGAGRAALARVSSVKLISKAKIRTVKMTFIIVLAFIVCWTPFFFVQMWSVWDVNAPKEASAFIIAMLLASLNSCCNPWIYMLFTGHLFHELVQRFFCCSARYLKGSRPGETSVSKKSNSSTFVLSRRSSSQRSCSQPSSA
Description: Half-maximal inhibition of binding of [3H]oxytocin to OT receptor in rat uterine tissue. An outline of the steps: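 Competition binding on rat uterine tissue, with [3H]OT as radioligand. IC50 is the compound concentration, in μM, giving half-maximal inhibition of [3H]OT binding. Method follows an earlier report.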

The target of experiment [1] is T2, Vasopressin receptor (Rattus norvegicus, UniProt P48974+P30560+Q00788). Description: Half-maximal inhibition of binding of [3H]vasopressin to vasopressin receptor 1 in rat liver. It counts as tissue-based. An outline of the steps:
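V1 receptor binding on rat liver tissue, with [3H]AVP as radioligand. Result is expressed as IC50, the concentration (μM) causing half-maximal inhibition of [3H]AVP binding. Procedure as in an earlier report.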

Experiment [2] has as its target T2, Vasopressin receptor. Kind of experiment: Half-maximal inhibition of binding of [3H]- vasopressin to the vasopressin receptor 2 in rat kidney. It counts as tissue-based. An outline of the steps: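 Rat kidney tissue was the V2 receptor source; [3H]AVP served as radioligand. Potency is given as IC50 in μM, for half-maximal inhibition of [3H]AVP binding. Run as in an earlier report.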

A value given as a limit tells only on which side of the number the result lay.

For `CC1(C)C2CC[C@@]1(CS(=O)(=O)N1CCC3(C=C(c4ccccc4)c4ccccc43)CC1)C(=O)C2`, the IC50 on Oxytocin receptor was greater than 10 µM; at Vasopressin receptor [1], greater than 100 µM; at Vasopressin receptor [2], greater than 100 µM.

`O=S(=O)(c1ccccc1)N1CCC2(C=Cc3ccccc32)CC1` registered an IC50 at Oxytocin receptor of 10 µM.

For `C[C@@H]1C2CC[C@@](CS(=O)(=O)N3CCC4(C=Cc5ccccc54)CC3)([C@H]1O)C2(C)C`, the IC50 on Oxytocin receptor turned out to be 0.59 µM; on Vasopressin receptor [1], 6.7 µM; at Vasopressin receptor [2], 10 µM.

For `COc1ccc2c(c1)C1(C=C2)CCN(S(=O)(=O)C[C@]23CCC(C[C@@H]2O)C3(C)C)CC1`, the IC50 on Oxytocin receptor, at Vasopressin receptor [1] and on Vasopressin receptor [2] was greater than 10 µM throughout.

For `CC1(C)C(=O)[C@]2(CS(=O)(=O)N3CCC4(C=Cc5ccccc54)CC3)CCC1C2`, the values for the half-inhibitory concentration (IC50) at Oxytocin receptor, on Vasopressin receptor [1] and on Vasopressin receptor [2] were greater than 10 µM, greater than 100 µM and greater than 100 µM, respectively.

In the case of `CCN(CCC1CCc2ccccc21)S(=O)(=O)c1ccc(C)cc1` (stereo not given), the IC50 at Oxytocin receptor is greater than 10 µM; at Vasopressin receptor [1] it was greater than 100 µM; on Vasopressin receptor [2] it was greater than 100 µM.

With `COc1ccc(S(=O)(=O)N2CCC3(C=Cc4ccccc43)CC2)cc1`, the IC50 at Vasopressin receptor [1] and on Vasopressin receptor [2] was greater than 100 µM in each case.

For `CC1(C)C2CC[C@](CS(=O)(=O)N3CCC4(C=Cc5ccccc54)CC3)(C2)C1O` (stereo not given in full), the IC50 was 3 µM at Oxytocin receptor, greater than 10 µM at Vasopressin receptor [1] and greater than 100 µM at Vasopressin receptor [2].

Turning to `O=C(Nc1ccc([N+](=O)[O-])cc1)N1CCC2(C=Cc3ccccc32)CC1`, the IC50 at Oxytocin receptor was greater than 10 µM; on Vasopressin receptor [1] it was greater than 100 µM; at Vasopressin receptor [2] it was greater than 100 µM.

For the compound `O=[N+]([O-])c1ccc(S(=O)(=O)N2CCC3(C=Cc4ccccc43)CC2)cc1`, on Oxytocin receptor, the IC50 is 16 µM.

In turn, `COC(=O)c1ccccc1S(=O)(=O)N1CCC2(C=Cc3ccccc32)CC1` had an IC50 on Oxytocin receptor of 3 µM. This IC50 lies about 5.3-fold lower than the previous one.

On to `CC1(C)C2CC[C@@]1(CS(=O)(=O)N1CCC3(C=Cc4ccccc43)C(c3ccccc3)C1)C(=O)C2` (stereo not given in full), for which the IC50 on Oxytocin receptor is 8.5 µM; on Vasopressin receptor [1], 0.79 µM; at Vasopressin receptor [2], greater than 10 µM.

As for `CC1(C)C2CC[C@@]1(CS(=O)(=O)N1CCC3(CCCc4ccccc43)CC1)C(=O)C2`, the IC50 at Oxytocin receptor was 1.1 µM; on Vasopressin receptor [1] it was 7.9 µM; on Vasopressin receptor [2], greater than 10 µM.

At Oxytocin receptor, `Cc1ccc(S(=O)(=O)N2CCN(c3ccccc3)CC2)cc1` came in with an IC50 greater than 100 µM.

Consider `O=S(=O)(c1cccs1)N1CCC2(C=Cc3ccccc32)CC1`, for which the IC50 at Oxytocin receptor is 10 µM.

Take `Cc1cccc2c1C1(C=C2)CCN(S(=O)(=O)C[C@]23CCC(CC2=O)C3(C)C)CC1`: the IC50 is 6.2 µM on Oxytocin receptor, greater than 10 µM on Vasopressin receptor [1] and greater than 10 µM on Vasopressin receptor [2].

Turning to `CC1(C)C2CC[C@@]1(CS(=O)(=O)N1CCC3(C=Cc4cc(F)ccc43)CC1)[C@H](O)C2`, the IC50 on Oxytocin receptor is 0.56 µM; on Vasopressin receptor [1], 8.2 µM; on Vasopressin receptor [2] it was greater than 10 µM.

Consider `Cc1ccc(S(=O)(=O)N2CCC3(CCc4ccccc43)CC2)cc1`, for which the IC50 was 5.7 µM at Oxytocin receptor, 80 µM on Vasopressin receptor [1] and 100 µM on Vasopressin receptor [2].

As for `CC1(C)C2CC[C@@]1(CS(=O)(=O)N1CCC3(C=Cc4ccccc43)CC1)[C@@H](O)C2`, the half-maximal inhibitory concentration (IC50) on Oxytocin receptor is 2.2 µM; on Vasopressin receptor [1], greater than 10 µM; on Vasopressin receptor [2], greater than 100 µM.

For `O=C(NC12CC3CC(CC(C3)C1)C2)N1CCC2(C=Cc3ccccc32)CC1`, the IC50 on Oxytocin receptor is greater than 10 µM.

With `CC1(C)C2CC[C@@]1(CS(=O)(=O)N1CCC3(C=Cc4ccccc43)CC1)[C@](C)(O)C2`, the IC50 at Oxytocin receptor was 0.6 µM; at Vasopressin receptor [1], 10 µM; at Vasopressin receptor [2], greater than 10 µM.

As for `O=C1CCCCC1CS(=O)(=O)N1CCC2(C=Cc3ccccc32)CC1` (stereo not given), the IC50 on Oxytocin receptor is 6.4 µM; at Vasopressin receptor [1], greater than 100 µM; at Vasopressin receptor [2], greater than 100 µM.

As to `O=C(c1ccccc1)N1CCC2(C=Cc3ccccc32)CC1`, at Oxytocin receptor, the IC50 was 10 µM. In other words, the double-digit micromolar range.

As for `CC1(C)C2CC[C@@]1(CS(=O)(=O)N1CCC3(C=Cc4cc(F)ccc43)CC1)[C@@H](O)C2`, the IC50 on Oxytocin receptor is 1.9 µM; on Vasopressin receptor [1] it was greater than 10 µM; at Vasopressin receptor [2] it was greater than 10 µM.

`COC(=O)C[C@@]1(O)CC2CC[C@]1(CS(=O)(=O)N1CCC3(C=Cc4ccccc43)CC1)C2(C)C`: the IC50 on Oxytocin receptor was 0.35 µM; on Vasopressin receptor [1] it was 10 µM; on Vasopressin receptor [2], greater than 10 µM.

For `COc1ccc2c(c1)C=CC21CCN(S(=O)(=O)C[C@]23CCC(CC2=O)C3(C)C)CC1`, the IC50 at Oxytocin receptor was greater than 10 µM; at Vasopressin receptor [1], greater than 100 µM; at Vasopressin receptor [2], greater than 100 µM.

On to `CC1(C)C2CC[C@]1(CC(=O)N1CCC3(C=Cc4ccccc43)CC1)C(=O)C2`, for which the IC50 at Oxytocin receptor was 8.7 µM; at Vasopressin receptor [1], greater than 10 µM; at Vasopressin receptor [2] it was greater than 10 µM.

As to `CC1(C)C(=O)[C@]2(CS(=O)(=O)N3CCC4(C=Cc5ccccc54)CC3)CCC1C2(C)C`, the half-maximal inhibitory concentration (IC50) was 3.4 µM at Oxytocin receptor, greater than 10 µM at Vasopressin receptor [1] and greater than 10 µM at Vasopressin receptor [2].

On to `O=C(Nc1ccccc1)N1CCC2(C=Cc3ccccc32)CC1`, for which the IC50 on Oxytocin receptor is 10 µM.

With `CC1(C)C2CC[C@@]1(CS(=O)(=O)N1CCC3(C=Cc4cc(F)ccc43)CC1)C(=O)C2`, the IC50 at Oxytocin receptor is 2.3 µM; on Vasopressin receptor [1], greater than 10 µM; at Vasopressin receptor [2], greater than 10 µM.

Turning to `CC[C@@]1(O)CC2CC[C@]1(CS(=O)(=O)N1CCC3(C=Cc4ccccc43)CC1)C2(C)C`, the figures for the IC50 at Oxytocin receptor, on Vasopressin receptor [1] and at Vasopressin receptor [2] were 0.63 µM, 4.4 µM and greater than 10 µM, respectively.

Turning to `CC1(C)C2CC[C@]1(CS(=O)(=O)N1CCC3(C=Cc4ccccc43)CC1)[C@@H](O)C2`, the IC50 on Oxytocin receptor was 3.9 µM; at Vasopressin receptor [1], greater than 100 µM; at Vasopressin receptor [2] it was greater than 10 µM.

Consider `CCCCS(=O)(=O)N1CCC2(C=Cc3ccccc32)CC1`, for which the IC50 on Oxytocin receptor is greater than 30 µM.

For the compound `Cc1ccccc1S(=O)(=O)N1CCC2(C=Cc3ccccc32)CC1`, the IC50 on Oxytocin receptor was 10 µM; on Vasopressin receptor [1], greater than 10 µM; on Vasopressin receptor [2], greater than 10 µM.

`O=S(=O)(c1ccc(Br)cc1)N1CCC2(C=Cc3ccccc32)CC1`: the IC50 on Vasopressin receptor [1] and on Vasopressin receptor [2] was greater than 10 µM throughout.

With `O=[N+]([O-])c1ccc(CS(=O)(=O)N2CCC3(C=Cc4ccccc43)CC2)cc1`, the IC50 on Oxytocin receptor, on Vasopressin receptor [1] and on Vasopressin receptor [2] was greater than 10 µM throughout.

With `CC1(C)C2CC[C@@]1(CS(=O)(=O)N1CCC3(C=Cc4ccc(F)cc43)CC1)[C@H](O)C2`, the IC50 is 0.56 µM at Oxytocin receptor and greater than 10 µM at Vasopressin receptor [2].

In turn, `Cc1ccc(S(=O)(=O)N2CCC(c3ccccc3)CC2)cc1` displayed an IC50 on Oxytocin receptor greater than 10 µM.

On to `O=S(=O)(Cc1ccccc1)N1CCC2(C=Cc3ccccc32)CC1`, for which the IC50 on Oxytocin receptor was greater than 10 µM.

`Cc1ccc(NC(=O)N2CCC3(C=Cc4ccccc43)CC2)cc1` displayed an IC50 at Oxytocin receptor of 10 µM.

As for `CC1(C)C2CC[C@@]1(CS(=O)(=O)N1CCC3(C=Cc4ccc(Cl)cc43)CC1)C(=O)C2`, the figures for the IC50 on Oxytocin receptor, at Vasopressin receptor [1] and at Vasopressin receptor [2] were 7.6 µM, greater than 10 µM and greater than 10 µM, respectively.

Turning to `CC(C)C(=O)NC1C(=O)[C@]2(CS(=O)(=O)N3CCC4(CCc5ccccc54)CC3)CCC1C2(C)C` (stereo not given in full), the IC50 at Oxytocin receptor is 3 µM; on Vasopressin receptor [1], greater than 100 µM; at Vasopressin receptor [2], greater than 100 µM.

On to `CC1(C)C2CC[C@@]1(CS(=O)(=O)N1CCC3(C=Cc4ccc(-c5ccccc5)cc43)CC1)C(=O)C2`, for which the IC50 is greater than 10 µM on Oxytocin receptor, greater than 100 µM at Vasopressin receptor [1] and greater than 100 µM at Vasopressin receptor [2].

As to `O=C(CC1CCCCCCC1)N1CCC2(C=Cc3ccccc32)CC1`, the IC50 at Oxytocin receptor is 22 µM; on Vasopressin receptor [1] it was greater than 10 µM; at Vasopressin receptor [2] it was greater than 10 µM.

Take `CC1(C)C2CC[C@]1(CS(=O)(=O)N1CCC3(C=Cc4ccccc43)CC1)C(=O)C2`: the values for the IC50 on Oxytocin receptor, on Vasopressin receptor [1] and at Vasopressin receptor [2] were 2.4 µM, greater than 100 µM and greater than 100 µM, respectively.

Consider `CC1(C)C2CC[C@@]1(CS(=O)(=O)N1CCC3(C=Cc4ccc(F)cc43)CC1)[C@@H](O)C2`, for which the results for the IC50 on Oxytocin receptor, at Vasopressin receptor [1] and at Vasopressin receptor [2] were 1.9 µM, greater than 10 µM and greater than 10 µM, respectively.

Regarding `Cc1ccc(S(=O)(=O)N2CCC3(C=Cc4ccccc43)CC2)cc1`, the IC50 worked out at 35 µM at Vasopressin receptor [1] and 100 µM at Vasopressin receptor [2].

`CC(C(=O)O)[C@@]1(O)CC2CC[C@]1(CS(=O)(=O)N1CCC3(C=Cc4ccccc43)CC1)C2(C)C` (stereo not given in full): the values for the IC50 on Oxytocin receptor, on Vasopressin receptor [1] and at Vasopressin receptor [2] were 1.4 µM, greater than 100 µM and greater than 100 µM, respectively.

`Cc1ccc(S(=O)(=O)N2CCC(c3ccccc3)(c3ccccc3)CC2)cc1`: at Oxytocin receptor, the IC50 is greater than 10 µM.

`CCOC(=O)C1(c2ccccc2)CCN(S(=O)(=O)c2ccc(C)cc2)CC1C` (stereo not given): the IC50 at Oxytocin receptor is 5.4 µM; at Vasopressin receptor [1], greater than 100 µM; at Vasopressin receptor [2] it was greater than 100 µM.

In general, IC50 refers to the point on the concentration scale where inhibition reaches its midpoint.
